Activity calls are given as the source filed them. The rule behind the calls is not given here.
Columns and labels:
[1] = system: Nucleic Acid; test: Binding affinity to hairpin oligomer duplex A4GCT4 DNA (unknown origin) assessed as change in melting temperature at 2:1 drug/DNA ratio by spectrophotometry; assay type: nucleic-acid assay
[2] = system: Nucleic Acid; test: Binding affinity to hairpin oligomer duplex A4T4 DNA (unknown origin) assessed as change in melting temperature at 2:1 drug/DNA ratio by spectrophotometry; assay type: nucleic-acid assay
[3] = system: Nucleic Acid; test: Binding affinity to hairpin oligomer duplex A4GT4 DNA (unknown origin) assessed as change in melting temperature at 2:1 drug/DNA ratio by spectrophotometry; assay type: nucleic-acid assay
[4] = system: Nucleic Acid; test: Binding affinity to hairpin oligomer duplex A4T4 DNA (unknown origin) at 4:1 drug/DNA ratio by ESI mass spectrometry; assay type: nucleic-acid assay; conditions: Homo sapiens
Summary of the method: (§1)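 Competition ESI-MS run on a mixture of DNA sequences with a pure GC sequence as non-binding internal standard. Ligand was titrated at 1:1, 2:1 and 4:1 mole ratios to each single sequence (e.g. 10 μM ligand to 5 μM DNA). Relative peak intensities of free DNA and ligand-DNA complexes were compared.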

[5] = system: Nucleic Acid; test: Binding affinity to hairpin oligomer duplex A4GT4 DNA (unknown origin) at 4:1 drug/DNA ratio by ESI mass spectrometry; assay type: nucleic-acid assay; conditions: Homo sapiens; summary of the method: as §1
[6] = system: Nucleic Acid; test: Binding affinity to hairpin oligomer duplex A4GCT4 DNA (unknown origin) by ESI mass spectrometry; assay type: nucleic-acid assay; conditions: Homo sapiens
[7] = system: Nucleic Acid; test: Binding affinity to biotinylated-hairpin oligomer duplex A4T4 DNA (unknown origin) by surface plasmon resonance method; assay type: nucleic-acid assay; conditions: Homo sapiens
Summary of the method: (§2)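 SPR sensorgrams recorded for ligand injected over immobilized hairpin DNA at a concentration series: 2, 3, 5, 7, 10 and 15 nM for A4GT4, higher concentrations for A4IT4 and A4T4.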

[8] = system: DNA; test: Binding affinity to AATTCAATT-AATTGAATT DNA fragment (unknown origin) by DNaseI footprinting analysis; assay type: nucleic-acid assay; conditions: Homo sapiens
[9] = target: Nucleic Acid; test: Binding affinity to biotinylated-hairpin oligomer duplex A4GT4 DNA (unknown origin) by surface plasmon resonance method in presence of 0.1 M Na+ ion; assay type: nucleic-acid assay, Homo sapiens; summary of the method: as §2
[10] = system: Nucleic Acid; test: Binding affinity to hairpin oligomer duplex A4GT4 DNA (unknown origin) by circular dichroism method; assay type: nucleic-acid assay; conditions: Homo sapiens
Summary of the method: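 Ligand titrated incrementally into the DNA, with CD spectra followed in the DNA region (230 to 290 nm).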

[11] = system: DNA; test: Binding affinity to A4CT4-A4GT4 DNA fragment (unknown origin) by DNaseI footprinting analysis; assay type: nucleic-acid assay; conditions: Homo sapiens
[12] = system: DNA; test: Binding affinity to AATTGCAATT-AATTGCAATT DNA fragment (unknown origin) by DNaseI footprinting analysis; assay type: nucleic-acid assay; conditions: Homo sapiens
[13] = target: Nucleic Acid; test: Binding affinity to biotinylated-hairpin oligomer duplex A4IT4 DNA (unknown origin) by surface plasmon resonance method; assay type: nucleic-acid assay, Homo sapiens; summary of the method: as §2
[14] = system: Nucleic Acid; test: Binding affinity to biotinylated-hairpin oligomer duplex A4GCT4 DNA (unknown origin) by surface plasmon resonance method; assay type: nucleic-acid assay; conditions: Homo sapiens

ΔTm [1] [°C]	ΔTm [2] [°C]	ΔTm [3] [°C]	Activity [4]	Activity [5]	Activity [6]	Activity [7]	Activity [8]	Kd [9] [nM]	Activity [10]	Activity [11]	Activity [12]	Kd [13] [nM]	Activity [14]	SMILES
6	14	19												CN1CCN(c2ccc3nc(-c4ccc(OCc5cccc(COc6ccc(-c7nc8ccc(N9CCN(C)CC9)cc8[nH]7)cc6)n5)cc4)[nH]c3c2)CC1
5	24	19	Active	Active	inactive									N=C(N)c1ccc2nc(-c3ccc(-c4cccc(-c5ccc(-c6nc7ccc(C(=N)N)cc7[nH]6)cc5)n4)cc3)[nH]c2c1
8	15	22		Active	inactive	Active	Active	0.015	Active	Active	inactive	1.2	inactive	N=C(N)c1ccc2nc(-c3ccc(OCc4cccc(COc5ccc(-c6nc7ccc(C(=N)N)cc7[nH]6)cc5)n4)cc3)[nH]c2c1
< 1	21	17	Active	Active	inactive		Active			Active	Active			N=C(N)c1ccc2nc(-c3ccc(OCc4cccc(COc5ccc(-c6nc7ccc(C(=N)N)cc7[nH]6)cc5)c4)cc3)[nH]c2c1
